Calls of active or inactive are those of the source. The rule behind the calls is not given here.
Assays:
[1] = Cytotoxicity against human MT4 cells assessed as cell viability; type: cell-based
Outline: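 Uninfected MT-4 cells run in parallel with the antiviral assay. CC50 = concentration reducing MT-4 cell viability by 50%.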

[2] = tested on: Human immunodeficiency virus 1; assay: Antiviral activity against HIV-1 3B infected in human MT4 cells assessed as inhibition of virus-induced cytopathic effect after 5 days; type: functional, organism-based; details: Human immunodeficiency virus 1, 3B, MT4, 120 h
Outline: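 MT-4 cells infected with HIV-1 IIIB at ~100 times the CCID50 per ml, mixed 1:1 with serial compound dilutions, incubated at 37 °C for 5 days. Viable cell number then determined. EC50 = concentration reducing virus-induced cytopathicity by 50%.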

[3] = tested on: Human immunodeficiency virus 2; assay: Antiviral activity against HIV-2 ROD; type: functional, organism-based; details: ISOLATE ROD
[4] = Selectivity index, ratio of CC50 for human MT4 cells to EC50 for HIV-1 3B; type: toxicity, cell-based; details: read-out: Ratio CC50/EC50
Outline: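 Calculated as CC50/EC50, both from MT-4 cells: CC50 from the parallel viability assay, EC50 from the 5-day HIV-1 IIIB cytopathicity assay.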

[5] = tested on: Human immunodeficiency virus 1; assay: Antiviral activity against NNRTI-resistant HIV-1 RES056 harboring reverse transcriptase K103N/Y181C double mutant; type: functional, organism-based
Outline: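 MT-4 cells were infected with virus at about 100 times the CCID50 per ml of cell suspension and mixed with serial compound dilutions. They were incubated 5 days at 37 °C, then viable cells were counted. EC50 is the concentration that reduces virus-induced cytopathic effect by 50%. Cytotoxicity was measured in parallel in MT-4 cells.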

[6] = molecular target: Human immunodeficiency virus type 1 reverse transcriptase (Human immunodeficiency virus 1, UniProt Q72547); assay: Inhibition of GST-tagged recombinant wild type HIV-1 reverse transcriptase p66/p51 RNA-dependent DNA polymerase activity expressed in Escherichia coli JM109 using dTTP as substrate after 40 mins by spectrofluorometric analysis

COC(=O)c1ccc(NC(=O)CSc2nc3ccc(Cl)cc3n2Cc2cc(C)cc(C)c2)c(Cl)c1
CC50 [1]: 105 µM
EC50 [2]: > 105 µM
Activity [3]: inactive
selectivity ratio [4]: < 1
Activity [5]: inactive
IC50 [6]: > 227 µM

Cc1cc(C)cc(S(=O)(=O)n2c(SCC(=O)Nc3ccccc3Br)nc3ccccc32)c1
EC50 [2]: 0.06 µM
Activity [3]: inactive
selectivity ratio [4]: ≥ 3930
Activity [5]: inactive
IC50 [6]: 0.18 µM

Cc1cc(C)cc(S(=O)(=O)n2c(SCC(=O)Nc3ccccc3Cl)nc3ccccc32)c1
CC50 [1]: 107 µM
EC50 [2]: 0.088 µM
Activity [3]: inactive
selectivity ratio [4]: 1220
Activity [5]: inactive
IC50 [6]: 51.9 µM

COC(=O)c1ccc(NC(=O)CSc2nc3ccccc3n2Cc2cc(C)cc(C)c2)c(Cl)c1
CC50 [1]: 191 µM
EC50 [2]: 6.03 µM
Activity [3]: inactive
selectivity ratio [4]: 32
Activity [5]: inactive
IC50 [6]: 40.3 µM

Cc1cc(C)cc(Cn2c(SCC(=O)Nc3ccc(S(C)(=O)=O)cc3Cl)nc3ccc(Cl)cc32)c1
CC50 [1]: 88.8 µM
EC50 [2]: > 88.8 µM
Activity [3]: inactive
selectivity ratio [4]: < 1
Activity [5]: inactive
IC50 [6]: 70.5 µM

Cc1cc(C)cc(Cn2c(SCC(=O)Nc3ccccc3[N+](=O)[O-])nc3ccccc32)c1
CC50 [1]: 194 µM
EC50 [2]: 1.05 µM
Activity [3]: inactive
selectivity ratio [4]: 184
Activity [5]: inactive
IC50 [6]: 3.91 µM

Cc1cc(C)cc(S(=O)(=O)n2c(SCC(=O)Nc3ccccc3Br)nc3ccc(Cl)cc32)c1
CC50 [1]: 145 µM
EC50 [2]: 3.86 µM
Activity [3]: inactive
selectivity ratio [4]: 37
Activity [5]: inactive
IC50 [6]: 63.5 µM

Cc1cc(C)cc(Cn2c(SCC(=O)Nc3ccc(S(N)(=O)=O)cc3Cl)nc3ccccc32)c1
CC50 [1]: 111 µM
EC50 [2]: 0.21 µM
Activity [3]: inactive
selectivity ratio [4]: 530
Activity [5]: inactive
IC50 [6]: 1.02 µM

Cc1cc(C)cc(S(=O)(=O)n2c(SCC(=O)Nc3ccc(S(C)(=O)=O)cc3Cl)nc3ccc(Cl)cc32)c1
CC50 [1]: 3.59 µM
EC50 [2]: 0.5 µM
Activity [3]: inactive
selectivity ratio [4]: 7
Activity [5]: inactive
IC50 [6]: 2.61 µM

Cc1cc(C)cc(S(=O)(=O)n2c(SCC(=O)Nc3ccccc3[N+](=O)[O-])nc3ccc(Cl)cc32)c1
CC50 [1]: > 235 µM
EC50 [2]: 1.3 µM
Activity [3]: inactive
selectivity ratio [4]: > 182
Activity [5]: inactive
IC50 [6]: 37 µM

Cc1cc(C)cc(S(=O)(=O)n2c(=S)[nH]c3ccc(Cl)cc32)c1
CC50 [1]: 93.1 µM
EC50 [2]: 0.05 µM
Activity [3]: inactive
selectivity ratio [4]: 1860
Activity [5]: inactive
IC50 [6]: 1.76 µM

Cc1cc(C)cc(S(=O)(=O)n2c(=S)[nH]c3ccccc32)c1
CC50 [1]: 41 µM
EC50 [2]: 0.09 µM
Activity [3]: inactive
selectivity ratio [4]: 455
Activity [5]: inactive
IC50 [6]: 1.35 µM

Cc1cc(C)cc(S(=O)(=O)n2c(SCC(=O)Nc3ccccc3[N+](=O)[O-])nc3ccccc32)c1
CC50 [1]: ≥ 26.1 µM
EC50 [2]: 0.04 µM
Activity [3]: inactive
selectivity ratio [4]: ≥ 652
Activity [5]: inactive
IC50 [6]: 100 µM

Cc1cc(C)cc(Cn2c(SCC(=O)Nc3ccc(S(C)(=O)=O)cc3Cl)nc3ccccc32)c1
CC50 [1]: 106 µM
EC50 [2]: 0.54 µM
Activity [3]: inactive
selectivity ratio [4]: 196
Activity [5]: inactive
IC50 [6]: 1.93 µM

Cc1cc(C)cc(S(=O)(=O)n2c(SCC(=O)Nc3ccc(S(N)(=O)=O)cc3Cl)nc3ccc(Cl)cc32)c1
CC50 [1]: 23.4 µM
EC50 [2]: 0.62 µM
Activity [3]: inactive
selectivity ratio [4]: 38
Activity [5]: inactive
IC50 [6]: 3.04 µM

Cc1cc(C)cc(Cn2c(SCC(=O)Nc3ccccc3Cl)nc3ccccc32)c1
CC50 [1]: 111 µM
EC50 [2]: 1.12 µM
Activity [3]: inactive
selectivity ratio [4]: 99
Activity [5]: inactive
IC50 [6]: 42.1 µM

Cc1ccnc2c1NC(=O)c1cccnc1N2C1CC1 [NEVIRAPINE]
CC50 [1]: > 15 µM

Cc1cc(C)cc(S(=O)(=O)n2c(SCC(=O)Nc3ccc(S(C)(=O)=O)cc3Cl)nc3ccccc32)c1
CC50 [1]: > 222 µM
EC50 [2]: 0.04 µM
Activity [3]: inactive
selectivity ratio [4]: > 5540
Activity [5]: inactive
IC50 [6]: 0.12 µM

Cc1cc(C)cc(Cn2c(SCC(=O)Nc3ccc(C)cc3Cl)nc3ccccc32)c1
CC50 [1]: 49.1 µM
EC50 [2]: 1.53 µM
Activity [3]: inactive
selectivity ratio [4]: 32.1
Activity [5]: inactive
IC50 [6]: 179 µM

Cc1cc(C)cc(S(=O)(=O)n2c(SCC(=O)Nc3ccc(C)cc3Cl)nc3ccc(Cl)cc32)c1
CC50 [1]: > 234 µM
EC50 [2]: 1.57 µM
Activity [3]: inactive
selectivity ratio [4]: > 149
Activity [5]: inactive
IC50 [6]: 46.4 µM

Cc1cc(C)cc(Cn2c(SCC(=O)Nc3ccccc3Br)nc3ccc(Cl)cc32)c1
CC50 [1]: 174 µM
EC50 [2]: 32.5 µM
Activity [3]: inactive
selectivity ratio [4]: 5
Activity [5]: inactive
IC50 [6]: > 233 µM

Cc1cc(C)cc(Cn2c(=S)[nH]c3ccc(Cl)cc32)c1
Activity [3]: inactive
selectivity ratio [4]: 4
Activity [5]: inactive

Cc1cc(C)cc(S(=O)(=O)n2c(SCC(=O)Nc3ccc(C)cc3Cl)nc3ccccc32)c1
CC50 [1]: 5.4 µM
EC50 [2]: 0.04 µM
Activity [3]: inactive
selectivity ratio [4]: 135
Activity [5]: inactive
IC50 [6]: 0.55 µM

Cc1cc(C)cc(Cn2c(SCC(=O)Nc3ccccc3Cl)nc3ccc(Cl)cc32)c1
CC50 [1]: 141 µM
EC50 [2]: 19.6 µM
Activity [3]: inactive
selectivity ratio [4]: 7
Activity [5]: inactive
IC50 [6]: > 255 µM

Cc1cc(C)cc(Cn2c(SCC(=O)Nc3ccccc3[N+](=O)[O-])nc3ccc(Cl)cc32)c1
CC50 [1]: 131 µM
EC50 [2]: ≥ 26 µM
Activity [3]: inactive
selectivity ratio [4]: ≤ 5
Activity [5]: inactive
IC50 [6]: > 249 µM

Cc1cc(C)cc(Cn2c(SCC(=O)Nc3ccccc3Br)nc3ccccc32)c1
CC50 [1]: ≥ 144 µM
EC50 [2]: 1.12 µM
Activity [3]: inactive
selectivity ratio [4]: ≥ 128
Activity [5]: inactive
IC50 [6]: 15 µM

Cc1cc(C)cc(Cn2c(=S)[nH]c3ccccc32)c1
CC50 [1]: 5.74 µM
EC50 [2]: 1.3 µM
Activity [3]: inactive
selectivity ratio [4]: 4
Activity [5]: inactive
IC50 [6]: 27.2 µM

COC(=O)c1ccc(NC(=O)CSc2nc3ccccc3n2S(=O)(=O)c2cc(C)cc(C)c2)c(Cl)c1
CC50 [1]: 145 µM
EC50 [2]: 0.11 µM
Activity [3]: inactive
selectivity ratio [4]: 1320
Activity [5]: inactive
IC50 [6]: 162 µM

Cc1cc(C)cc(S(=O)(=O)n2c(SCC(=O)Nc3ccc(S(N)(=O)=O)cc3Cl)nc3ccccc32)c1
CC50 [1]: 25.6 µM
EC50 [2]: 0.02 µM
Activity [3]: inactive
selectivity ratio [4]: 1280
Activity [5]: inactive
IC50 [6]: 18.5 µM

Cc1cc(C)cc(Cn2c(SCC(=O)Nc3ccc(S(N)(=O)=O)cc3Cl)nc3ccc(Cl)cc32)c1
CC50 [1]: ≥ 18.6 µM
EC50 [2]: ≥ 22.6 µM
Activity [3]: inactive
selectivity ratio [4]: < 1
Activity [5]: inactive
IC50 [6]: 86.6 µM

Cc1cc(C)cc(S(=O)(=O)n2c(SCC(=O)Nc3ccccc3Cl)nc3ccc(Cl)cc32)c1
CC50 [1]: 99.3 µM
EC50 [2]: 1.77 µM
Activity [3]: inactive
selectivity ratio [4]: 56
Activity [5]: inactive
IC50 [6]: 18.6 µM

COC(=O)c1ccc(NC(=O)CSc2nc3ccc(Cl)cc3n2S(=O)(=O)c2cc(C)cc(C)c2)c(Cl)c1
CC50 [1]: ≥ 130 µM
EC50 [2]: 4.82 µM
Activity [3]: inactive
selectivity ratio [4]: ≥ 27
Activity [5]: inactive
IC50 [6]: 37.6 µM

Cc1cc(C)cc(Cn2c(SCC(=O)Nc3ccc(C)cc3Cl)nc3ccc(Cl)cc32)c1
CC50 [1]: 79.3 µM
EC50 [2]: > 79.3 µM
Activity [3]: inactive
selectivity ratio [4]: < 1
Activity [5]: inactive
IC50 [6]: > 248 µM

O=C1Nc2ccc(Cl)cc2[C@@](C#CC2CC2)(C(F)(F)F)O1 [EFAVIRENZ]
CC50 [1]: > 6.34 µM
EC50 [2]: 0.006 µM

Source: ChEMBL document CHEMBL3112470, “Design and synthesis of N₁-aryl-benzimidazoles 2-substituted as novel HIV-1 non-nucleoside reverse transcriptase inhibitors” (Bioorg Med Chem, 2014)
